Experimental data published in ChEMBL document CHEMBL4715759, “Synthesis, biological evaluation and molecular modeling study of thiadiazolo[3,2-a][1,3]diazepine analogues of HIE-124 as a new class of short acting hypnotics” (Eur J Med Chem, 2016).
Activity calls are given as the source filed them. The calls are words filed in the database; no cut-off is given here.

Assays:
[1] = test system: Mus musculus; experiment: Hypnotic activity in mouse assessed as duration of sleep time at 0.4 mmol/Kg, ip by righting reflex; type: functional
Outline: (§1)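 Mice were first checked for an intact righting reflex. Single i.p. doses of 0.2–2 mmol/kg were given in DMSO (up to 1 ml/kg), or as a 0.25% aqueous carboxymethylcellulose suspension (up to 10 ml/kg) for larger doses, with vehicle controls. Each mouse was placed under a 30-cm glass funnel and monitored visually and by video. Onset of sleep was timed. Duration ended at regain of the righting reflex 3 times within 1 min. Minimal effective dose recorded; n=6.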

[2] = test system: Mus musculus; experiment: Hypnotic activity in mouse assessed as duration of sleep time at 0.06 mmol/Kg, ip in presence of 0.06 mmole/kg thiopenetal by righting reflex; type: functional
Outline: (§2)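 Mice received a test compound (0.03–0.06 mmol/kg) together with thiopental sodium (0.06 mmol/kg), both i.p. Vehicle was DMSO (up to 1 ml/kg), or 0.25% aqueous sodium carboxymethylcellulose suspension for larger doses (up to 10 ml/kg). Each mouse was kept under a 30-cm glass funnel and watched visually and on video. Sleep onset was timed. Duration ended when the righting reflex was regained 3 times within one minute. n=6.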

[3] = test system: Mus musculus; experiment: Hypnotic activity in mouse assessed as onset of sleep time at 0.05 mmol/Kg, ip in presence of 0.06 mmole/kg thiopenetal by righting reflex; type: functional; outline: as §2
[4] = Therapeutic Index, ratio of LD50 of Toxicity in iv dosed mouse to minimum effective hypnotic dose in mouse; type: organism-based; settings: in vivo, read-out: TI
[5] = test system: Mus musculus; experiment: Hypnotic activity in mouse assessed as duration of sleep time at 0.05 mmol/Kg, ip in presence of 0.06 mmole/kg thiopenetal by righting reflex; type: functional; outline: as §2
[6] = test system: Mus musculus; experiment: Hypnotic activity in mouse assessed as onset of sleep time at 0.06 mmol/Kg, ip in presence of 0.06 mmole/kg thiopenetal by righting reflex; type: functional; outline: as §2
[7] = test system: Mus musculus; experiment: Hypnotic activity in mouse assessed as onset of sleep time at 0.4 mmol/Kg, ip by righting reflex; type: functional; outline: as §1
[8] = test system: Mus musculus; experiment: Hypnotic activity in mouse assessed as onset of sleep time at 0.8 mmol/Kg, ip by righting reflex; type: functional; outline: as §1
[9] = test system: Mus musculus; experiment: Hypnotic activity in mouse assessed as duration of sleep time at 0.8 mmol/Kg, ip by righting reflex; type: functional; outline: as §1
[10] = test system: Mus musculus; experiment: Hypnotic activity in mouse assessed as onset of sleep time at 0.2 mmol/Kg, ip by righting reflex; type: functional
Outline: (§3)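 Mice screened for intact righting reflex, then dosed i.p. (0.2–2 mmol/kg range; DMSO up to 1 ml/kg, or larger doses suspended in 0.25% aqueous Na-CMC up to 10 ml/kg). Each mouse was held under a 30-cm glass funnel and monitored visually and by video. Onset was recorded at loss of righting reflex. Sleep ended when the reflex was regained 3 times within one minute. n=6.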

[11] = test system: Mus musculus; experiment: Hypnotic activity in mouse assessed as duration of sleep time at 0.2 mmol/Kg, ip by righting reflex; type: functional; outline: as §3
[12] = test system: Mus musculus; experiment: Hypnotic activity in mouse assessed as duration of sleep time at 1.6 mmol/Kg, ip by righting reflex; type: functional, organism-based; outline: as §1
[13] = test system: Mus musculus; experiment: Hypnotic activity in mouse assessed as onset of sleep time at 1.6 mmol/Kg, ip by righting reflex; type: functional; outline: as §1
[14] = test system: Mus musculus; experiment: Hypnotic activity in mouse assessed as duration of sleep time at 1 mmol/Kg, ip by righting reflex; type: functional; outline: as §1
[15] = test system: Mus musculus; experiment: Hypnotic activity in mouse assessed as onset of sleep time at 1 mmol/Kg, ip by righting reflex; type: functional; outline: as §1
[16] = test system: Mus musculus; experiment: Hypnotic activity in mouse assessed as onset of sleep time at 0.03 mmol/Kg, ip in presence of 0.06 mmole/kg thiopenetal by righting reflex; type: functional; outline: as §2
[17] = test system: Mus musculus; experiment: Hypnotic activity in mouse assessed as duration of sleep time at 0.03 mmol/Kg, ip in presence of 0.06 mmole/kg thiopenetal by righting reflex; type: functional; outline: as §2

O=C1CCCN2N=C(c3ccccc3)SC2=N1
Time [1]: 94.8 min | Time [2]: 62.5 min | Time [3]: 15 min | selectivity ratio [4]: 6.62 | Time [5]: 5 min | Time [6]: 7.5 min | Time [7]: 6.4 min

O=C1CCCN2N=C(C(F)(F)F)SC2=N1
selectivity ratio [4]: 3.32 | Time [8]: 14 min | Time [9]: 14 min

CCCC(C)C1(CC)C(=O)[N-]C(=S)NC1=O.[Na+] (centres undefined) [THIOPENTAL SODIUM]
Time [10]: 2 min | selectivity ratio [4]: 6.1 | Time [11]: 45 min

Cc1ccc(C2=NN3CCCC(=O)N=C3S2)cc1
Activity [12]: inactive | selectivity ratio [4]: 1.25 | Time [13]: 20 min

CC1=NN2CCCC(=O)N=C2S1
Time [14]: 6 min | selectivity ratio [4]: 3.55 | Time [15]: 25 min

O=C1CCCN2N=C(c3ccc(Br)cc3)SC2=N1
Activity [1]: inactive | selectivity ratio [4]: 1.5 | Time [16]: 3.1 min | Time [17]: 75 min | Time [7]: 43.4 min
